Shown are actives, neighbours in structure and some others; about 3% of the full set was active somewhere.
Yeast lifespan up: extends the lifespan of yeast. S. cerevisiae growth with nicotinamide, OD615; deaD strain in restrictive glucose medium. AID 775. inhibition of the nicotinamide effect, % at 10 µM. 130,000 compounds, 0.68% hits;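 active means inhibition above a set limit, placed 3 SD over the median of all compounds, cut at about 26% in these data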;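 further: 0% = nicotinamide-treated wells and 100% = cells grown without nicotinamide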
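Assay system: engineered S. cerevisiae DeaD replicative-lifespan strain, galactose-grown log-phase cells; Buffer or medium: CSMM-D glucose medium, restrictive; Probe or stimulus: nicotinamide 1.5 mM; Compound: single dose 10 µM compound, 0.25% DMSO; Schedule: 4 h preincubation then 48 h treatment at 30 °C; Technique: OD615 measurement.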
Yeast growth inh: yeast BB579 growth reduction in restrictive medium | S. cerevisiae BB579 growth, OD615, 48 h | inhibition, % at 10 µM | 140,000 compounds, 0.51% hits;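 active means inhibition above a set limit, 3 SD over the mean compound inhibition, cut at about 44% in these data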
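Detection: OD615 turbidity measurement; Material: Saccharomyces cerevisiae DeaD strain BB579, replicative lifespan model yeast; Timing: 48 h exposure, 30 °C; Doses: single 10 µM dose; Medium: CSMM-D restrictive synthetic medium containing dextrose (glucose); Controls: amphotericin B at 10 µg/mL as positive control.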
RAM network inh: inhibitors of the yeast RAM network; AID 868; S. cerevisiae dse1pr::URA3 reporter, 5-FOA growth OD615, 2 d; analog-sensitive cbk1-as2 kinase mutant strain; 190,000 compounds, 1.8% hits; inhibition, % at 50 µM;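 active means inhibition above a set limit, 3 SD over mean compound inhibition, cut at about 8.4% in these data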;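 further: 0% = DMSO-only wells with no growth and 100% = 10 µM 1-NA-PP1 full growth; inhibition rescues growth on 5-FOA so higher OD means more RAM inhibition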
INS promoter inh: TRM-6 insulin promoter activity inhibition; 130,000 compounds, 0.9% hits; TRM-6 cells, insulin promoter-eGFP reporter, imaging; reporter expression induced with tamoxifen; inhibition, % at 2 µM;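 active means inhibition above the mean plus 3 SD, with well images judged a real hit on visual review, cut at about 60% in these data, passing the limit was not always enough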
Insulin prom up: MIN6 insulin promoter up-regulation; 190,000 compounds, 0.3% hits; z-score at 5 µM; MIN6 insulin promoter-GFP reporter, high-content imaging; stronger effect = higher value; AID 1625;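 active means z-score above 3 at 5 µM with at least 500 cells counted in the well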
An asterisk follows results filed as active; ? = inconclusive; . = not tested or not shown.

SMILES | Yeast lifespan up | Yeast growth inh | RAM network inh | INS promoter inh | Insulin prom up
CCOC(=O)c1c(-c2cccs2)csc1NC(=O)c1ccncc1 | 5 | -43 | 9.6* | . | -0.07
CCOc1nc(NC(=O)NS(=O)(=O)Oc2cccc(Cl)c2)nc(-c2ccccc2)n1 | -6 | -17 | 1 | 78* | -0.28
OC1(c2ccc(Cl)c(Cl)c2)C[n+]2ccccc2N1Cc1ccccc1 (stereo not given) | . | . | . | . | -0.61
CCOc1ccccc1/C=c1\sc2ncnn2c1=O | 49* | -43 | 1 | -10 | -0.03
CCn1c(COc2cccc(C)c2)nnc1SCC(=O)Nc1cccc(C(=O)OC)c1 | -11 | -33 | 5 | 9 | 0.32
COc1ccc2c(OC)cc(-c3ccccc3)nc2c1 | . | -16 | 1 | 100* | .
COc1ccc(S(=O)(=O)N2CCC3(CC2)OCCO3)cc1 | . | . | 4 | 33 | -0.02
CCOC(=O)c1c(C=O)c2sc(C)cc2n1C | . | . | 2 | -29 | -0.19
CCOC(=O)CNC(=O)CSc1nc2c(C)cccc2cc1CC | . | . | 2 | . | 0.48
Cc1c(Cl)cccc1NC(=O)c1ncn[nH]1 | . | . | . | . | 0.07
Nc1c2c3c(sc2nc(=O)n1N)CCCC3 | . | . | 1 | . | .
Cc1ccc(-c2nc3ccccc3nc2NN)cc1 | . | . | . | . | -0.55
CCN(CC)S(=O)(=O)c1ccc(N2CCCC2)c(NS(=O)(=O)c2ccc(F)cc2)c1 | 9 | -7 | 9.8* | -3 | 0.74
CC1=NOC(=O)/C1=C\c1ccc(-c2ccc(Cl)cc2Cl)o1 | 5 | 45* | 0 | . | -0.84
COC(=O)c1nn(-c2ccccc2)nc1-c1nn(-c2ccccc2)nc1C(=O)OC | -5 | -14 | 0 | 30 | .
Cn1nc(C(=O)NCc2ccco2)c2ccccc2c1=O | -1 | -17 | 2 | 62* | 0.14
CCN(CC)N=Nc1[nH]nc2nc(C)cc(C)c12 | -25 | 78* | 0 | . | -0.15
Fc1ccc(C2NCCn3cccc32)cc1 (stereo not given) | -10 | -1 | 0 | 22 | 3.9*
COc1ccc(NC(=O)CSc2nc(O)cc(=O)n2C)cc1 | -9 | 10 | 0 | 39 | 0.34
COc1ccc2oc(C(=O)OCC(=O)/C(C#N)=C(\C)N)c(C)c2c1 | . | . | 5 | 12 | -0.65
COc1ccc(C(CC(=O)NCc2ccccc2)Sc2n[nH]c(-c3ccccc3)n2)cc1 (stereo not given) | 9 | -40 | 4 | . | -0.19
CCCCn1cnc2c([nH]c3ccccc32)c1=O | -29 | 1 | 1 | 82* | -0.69
COc1ccc(C(=O)NC(C(=O)NCC(=O)Nc2c(C)cccc2C)C(C)C)cc1 (stereo not given) | 0 | -1 | 1 | -30 | -0.23
NC(=O)CSc1nnc(-c2ccc(S(=O)(=O)N3CCCC3)cc2)o1 | . | 11 | 3 | 43 | .
O=C1c2ccccc2C(=O)C12OC2c1ccc(Cl)cc1 (stereo not given) | 20 | -41 | 1 | 60 | 0.02
SMILES | Yeast lifespan up | Yeast growth inh | RAM network inh | INS promoter inh | Insulin prom up
Cc1cccc2sc(NC(=O)C3=NN(c4ccccc4)C(=O)CC3)nc12 | 6 | -21 | 11* | . | -1.2
CCOc1ccc(/C(C)=N/N2C(=O)C(CC(=O)Nc3ccc(OC)cc3[N+](=O)[O-])SC2=Nc2cccc(C)c2C)cc1 (stereo not given) | 9 | -41 | 8 | 11 | 0.21
COc1ccc(-n2c(Cc3cccn3C)nnc2SCC(=O)NC2CCCC2)cc1 | -6 | -31 | 0 | 100* | .
O=C(O)CCC(=O)N1CCN(c2nc(-c3ccccc3Cl)c3cc(Br)ccc3n2)CC1 | -16 | 99* | -2 | 25 | .
O=C(NNC1=Nc2cccc3cccc1c23)c1ccccc1Br | 38* | -35 | 5 | . | 0.27
O=S(=O)(NCC(Nc1ccccc1)c1ccccc1)c1ccc(Cl)cc1 (stereo not given) | 0 | -13 | 9.2* | -41 | .
COc1ccc(S(=O)(=O)N(CC(=O)NC(C)C)Cc2ccccc2)cc1 | -6 | -20 | 1 | -63 | 0.16
O=C(O)c1ccccc1SCC(=O)N1c2ccccc2Sc2ccccc21 | 13 | -43 | 11* | 27 | 0.41
CC(NC(=O)/C(C#N)=C/c1ccco1)c1ccccc1 (stereo not given) | . | . | . | . | -0.16
CCN(Cc1ccccc1)C(c1cc2ccc(C)cc2[nH]c1=O)c1nnnn1CCOC (stereo not given) | -13 | -13 | 0 | -100 | -0.46
COc1ccc(CNC(=O)C(c2ccc(C)cc2)N(Cc2cccs2)C(=O)c2ccc3c(c2)OCCO3)cc1 (stereo not given) | 4 | -59 | 8.7* | -4 | -0.29
CCN(CC)C(=O)c1sc2nc(-c3cccs3)cc(-c3ccc(Cl)cc3)c2c1N | 3 | -63 | 9.2* | -44 | 2
O=C(Nc1nc(-c2ccccn2)cs1)C1COc2ccccc2O1 (stereo not given) | -6 | 93* | 0 | 14 | -2
O=C(CSc1nc2ccccc2o1)c1cc2ccccc2oc1=O | 38* | -13 | 1 | -11 | .
N=C1/C(=C/c2cccn2-c2ccc([N+](=O)[O-])cc2)C(=O)N=C2SC=CN12 | -6 | -26 | 10* | -30 | 0.12
Cc1cc(C)c(S(=O)(=O)c2ccccc2)c(OC(=O)c2c(Cl)cccc2Cl)n1 | 4 | -80 | 3 | 9 | 0.33
O=C(O)c1cc([N+](=O)[O-])ccc1NCCO | 0 | 0 | 5 | 0 | -0.18
CCOC(=O)C1=C(O)/C(=C/c2ccc(OCC(=O)O)c(OCC)c2)SC1=Nc1ccccc1 | . | . | 10* | 36 | -0.25
CCOc1ccc(OCCN2CCCCC2)cc1 | 8 | 2 | 1 | 62* | 0.21
COC(=O)c1sc2ccccc2c1-n1cccc1C(=O)C(=O)Nc1ccc(C)cc1 | 38* | -54 | 6 | 22 | .
CCOC(=O)/C(=C\c1cccnc1)C(=O)c1cc(C(C)=O)c(Nc2ccccc2)s1 | 33* | -52 | 2 | -13 | -1.3
CC(OC(=O)C1=COCCO1)C(=O)Nc1ccccc1C#N (stereo not given) | . | . | 2 | -5 | -0.44
O=C(NCc1ccco1)c1cccc(NC(=O)c2ccco2)c1 | -12 | -21 | 0 | 17 | -0.18
O=C(COC(=O)c1ccc(N2CCOCC2)c([N+](=O)[O-])c1)Nc1ccc2c(c1)OCO2 | -1 | -21 | 4 | 21 | 0.09
N=c1c2c(-c3ccccc3)c(-c3ccccc3)n(Cc3ccco3)c2ncn1CCCn1ccnc1 | 43* | -14 | 0 | -85 | ?
SMILES | Yeast lifespan up | Yeast growth inh | RAM network inh | INS promoter inh | Insulin prom up
CC(Oc1ccc(Cl)cc1)c1ccnn1S(=O)(=O)c1ccc(Cl)cc1 (stereo not given) | -5 | -45 | 3 | -67 | -0.52
COc1ccc(/C=C2\SC(=NCc3ccccc3)N(Cc3ccccc3)C2=O)cc1OC | 26 | -13 | 9.4* | -9 | -0.2
CN(Cc1cn(Cc2ccccc2)nc1-c1ccc2c(c1)OCO2)Cc1nccn1C | . | . | 0 | . | 0
CCc1ccccc1NC(=O)CCc1nc(-c2cccs2)no1 | . | . | 3 | . | 0.04
COc1ccc(C(=O)COC(=O)c2cc(S(=O)(=O)NCc3ccccc3)ccc2O)cc1 | . | . | 9.1* | . | -0.27
O=C(CSCCN1C(=O)c2ccccc2C1=O)Nc1ccc2ccccc2c1 | 4 | -9 | 9.2* | . | -0.14
Cc1cccc(C(=O)NC(=S)NNC(=O)c2cccs2)c1 | 10 | 49* | -1 | -25 | 0.47
CN1C(=O)NC(c2ccc(O)cc2)C(C(=O)c2cccs2)C1(O)C(F)(F)F (stereo not given) | 34* | -15 | 1 | -133 | -0.6
COC(=O)CSc1nc(-c2ccccc2)cc(-c2ccco2)c1C#N | -19 | -10 | 9.7* | . | 0.26
